# Measurements reported in paper PMC5035790 (Annals of Oncology, 2016).
# Marks after values point to notes of the source that are not given here.
# Tests used:
# Assay type in all cases: in vivo, human
# [1] = Plasma pharmacokinetics of copanlisib
# plasma glucose = assay: Plasma glucose and insulin pharmacodynamics; settings: 33 of 51; blood glucose >200 mg/dl
# non-Hodgkin's lymphoma = assay: Tumor response by International Working Group response criteria for lymphoma; settings: follicular lymphoma (FL), six patients
# How it was run: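 NHL expansion cohort (follicular lymphoma and DLBCL) received 0.8 mg/kg as a 1-h IV infusion on days 1, 8 and 15 of each 28-day cycle, continued until progression or unfavourable risk:benefit. Response was judged by investigator assessment using International Working Group lymphoma criteria.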
# [2] = Blood pressure monitoring after infusion
# [3] = cycle 1 day 1, NHL expansion, 0.8 mg/kg, n=9, value (range)
# [4] = cycle 1 day 1, diabetic expansion, 0.4 mg/kg, n=6, value (range)
# [5] = cycle 1 day 1, solid tumors expansion, 0.8 mg/kg, n=25, value (range)
# [6] = human, plasma, intravenous, 0.8 mg/kg
structure (smiles),measurement,setting,value
"COc1c(OCCCN2CCOCC2)ccc2c1N=C(NC(=O)c1cnc(N)nc1)N1CCN=C21 [copanlisib, Copanlisib]",coefficients of variation of Cmax and AUC(0–25),[1]; 0.1 to 1.2 mg/kg,30–50%
same,inter-patient variability of AUC,[1]; MTD 0.8 mg/kg,47%
same,terminal half-life,"[1]; MTD 0.8 mg/kg, coefficient of variation 43%",~38 h
same,Cmax levels of unbound copanlisib,[1]; at the MTD,~150 nM
same,dose dependence of Cmax and AUC(0–25),[1]; between 0.1 and 1.2 mg/kg,dose-proportionally
same,tlast,"[1]; cycle 1 day 1, MTD 0.8 mg/kg combined, n=7, value (range)",142.5 (25.0–194.2)^e h
same,Tmax,"[1]; cycle 1 day 1, MTD 0.8 mg/kg combined, n=34, value (range)",1.0 (0.5–3.0)^d h
same,Tmax,[1]; [3],1.0 (0.5–1.0) h
same,tlast,[1]; [3],167.0 (47.3–191.9) h
same,tlast,"[1]; cycle 1 day 1, cohort 1, 0.1 mg/kg, n=1, individual data",48.6 h
same,tlast,"[1]; cycle 1 day 1, cohort 2, 0.2 mg/kg, n=3, value (range)",48.4 (25.0–49.0) h
same,tlast,"[1]; cycle 1 day 1, cohort 3, 0.4 mg/kg, n=2, range",167.8 to 170.2 h
same,tlast,"[1]; cycle 1 day 1, cohort 4, 0.8 mg/kg, n=7, value (range)",142.5 (25.0–192.0) h
same,tlast,"[1]; cycle 1 day 1, cohort 5, 1.2 mg/kg, n=2, range","29.3–167.2^b,c h"
same,Tmax,[1]; [4],1.0 (1.0–1.2) h
same,tlast,[1]; [4],49.0 (48.9–167.4) h
same,Tmax,[1]; [5],1.0 (0.5–3.0) h
same,tlast,[1]; [5],118.5 (46.4–194.2) h
same,Tmax,"[1]; cycle 1 day 15, MTD 0.8 mg/kg combined, n=36, value (range)",1.0 (0.5–1.3)^m h
same,Tmax,"[1]; cycle 1 day 15, solid tumors expansion, 0.8 mg/kg, n=22, value (range)",1.0 (0.5–1.3)^l h
same,accumulation after once-weekly administration,[1]; days 1 and 15,no accumulation
same,concentration at 1 week,"[1]; human, blood, intravenous, 0.8 mg/kg",1.6 nM
same,AUC(0-t),"[1]; human, plasma, intravenous, 0.1 mg/kg, AUC(0–25), cycle 1 day 1, cohort 1, 0.1 mg/kg, n=1, individual data",170 ng·h/mL
same,AUC(0-t),"[1]; human, plasma, intravenous, 0.1 mg/kg, AUC(0–25), cycle 1 day 15, cohort 1, 0.1 mg/kg, n=1, individual data",175 ng·h/mL
same,AUC(0-t),"[1]; human, plasma, intravenous, 0.1 mg/kg, AUC(0–tlast), cycle 1 day 1, cohort 1, 0.1 mg/kg, n=1, individual data",254 ng·h/mL
same,Cmax,"[1]; human, plasma, intravenous, 0.1 mg/kg, cycle 1 day 1, cohort 1, 0.1 mg/kg, n=1, individual data",32.9 ng/mL
same,Cmax,"[1]; human, plasma, intravenous, 0.1 mg/kg, cycle 1 day 15, cohort 1, 0.1 mg/kg, n=1, individual data",37.6 ng/mL
same,Tmax,"[1]; human, plasma, intravenous, 0.1 mg/kg, tmax, cycle 1 day 1, cohort 1, 0.1 mg/kg, n=1, individual data",0.5 h
same,Tmax,"[1]; human, plasma, intravenous, 0.2 mg/kg",1 h
same,AUC(0-t),"[1]; human, plasma, intravenous, 0.2 mg/kg, AUC(0–25), cycle 1 day 1, cohort 2, 0.2 mg/kg, n=3, geometric mean (%CV)",384 ng·h/mL
same,AUC(0-t),"[1]; human, plasma, intravenous, 0.2 mg/kg, AUC(0–25), cycle 1 day 15, cohort 2, 0.2 mg/kg, n=3, geometric mean (%CV)",453 ng·h/mL
same,AUC(0-t),"[1]; human, plasma, intravenous, 0.2 mg/kg, AUC(0–tlast), cycle 1 day 1, cohort 2, 0.2 mg/kg, n=3, geometric mean (%CV)",472 ng·h/mL
same,Cmax,"[1]; human, plasma, intravenous, 0.2 mg/kg, cycle 1 day 1, cohort 2, 0.2 mg/kg, n=3, geometric mean (%CV)",79.8 ng/mL
same,Cmax,"[1]; human, plasma, intravenous, 0.2 mg/kg, cycle 1 day 15, cohort 2, 0.2 mg/kg, n=3, geometric mean (%CV)",89.4 ng/mL
same,Tmax,"[1]; human, plasma, intravenous, 0.2 mg/kg, tmax, cycle 1 day 1, cohort 2, 0.2 mg/kg, n=3, value (range)",1.1 h
same,Tmax,"[1]; human, plasma, intravenous, 0.4 mg/kg",1 h
same,AUC(0-t),"[1]; human, plasma, intravenous, 0.4 mg/kg, AUC(0–25), cycle 1 day 1, cohort 3, 0.4 mg/kg, n=2, range",348 to 556 ng·h/mL
same,AUC(0-t),"[1]; human, plasma, intravenous, 0.4 mg/kg, AUC(0–25), cycle 1 day 1, diabetic expansion, 0.4 mg/kg, n=6, geometric mean (%CV)",607 ng·h/mL
same,AUC(0-t),"[1]; human, plasma, intravenous, 0.4 mg/kg, AUC(0–25), cycle 1 day 15, cohort 3, 0.4 mg/kg, n=2, range",324 to 803 ng·h/mL
same,AUC(0-t),"[1]; human, plasma, intravenous, 0.4 mg/kg, AUC(0–25), cycle 1 day 15, diabetic expansion, 0.4 mg/kg, n=6, geometric mean (%CV)",687 ng·h/mL
same,AUC(0-t),"[1]; human, plasma, intravenous, 0.4 mg/kg, AUC(0–tlast), cycle 1 day 1, cohort 3, 0.4 mg/kg, n=2, range",722 to 1450 ng·h/mL
same,AUC(0-t),"[1]; human, plasma, intravenous, 0.4 mg/kg, AUC(0–tlast), cycle 1 day 1, diabetic expansion, 0.4 mg/kg, n=6, geometric mean (%CV)",1070 ng·h/mL
same,Cmax,"[1]; human, plasma, intravenous, 0.4 mg/kg, cycle 1 day 1, cohort 3, 0.4 mg/kg, n=2, range",143 to 144 ng/mL
same,Cmax,"[1]; human, plasma, intravenous, 0.4 mg/kg, cycle 1 day 1, diabetic expansion, 0.4 mg/kg, n=6, geometric mean (%CV)",138 ng/mL
same,Cmax,"[1]; human, plasma, intravenous, 0.4 mg/kg, cycle 1 day 15, cohort 3, 0.4 mg/kg, n=2, range",70.1 to 193 ng/mL
same,Cmax,"[1]; human, plasma, intravenous, 0.4 mg/kg, cycle 1 day 15, diabetic expansion, 0.4 mg/kg, n=6, geometric mean (%CV)",151 ng/mL
same,half-life,"[1]; human, plasma, intravenous, 0.4 mg/kg, t1/2, cycle 1 day 1, cohort 3, 0.4 mg/kg, n=1",60.6 h
same,half-life,"[1]; human, plasma, intravenous, 0.4 mg/kg, t1/2, cycle 1 day 1, diabetic expansion, 0.4 mg/kg, n=2, value (%)",34.4 h
same,Tmax,"[1]; human, plasma, intravenous, 0.4 mg/kg, tmax, cycle 1 day 1, cohort 3, 0.4 mg/kg, n=2, range",0.5 to 1.1 h
same,Tmax,"[1]; human, plasma, intravenous, 0.4 mg/kg, tmax, cycle 1 day 15, cohort 3, 0.4 mg/kg, n=2, range",0.5 to 1.1 h
same,Tmax,[1]; [6],1 h
same,concentration at 8 day of cycle 1,[1]; [6],4.92 ng/mL
same,AUC(0-t),"[1]; human, plasma, intravenous, 0.8 mg/kg, AUC(0–25), cycle 1 day 1, MTD 0.8 mg/kg combined, n=41, geometric mean (%CV)",1590 ng·h/mL
same,AUC(0-t),"[1]; human, plasma, intravenous, 0.8 mg/kg, AUC(0–25), cycle 1 day 1, NHL expansion, 0.8 mg/kg, n=9, geometric mean (%CV)",1350 ng·h/mL
same,AUC(0-t),"[1]; human, plasma, intravenous, 0.8 mg/kg, AUC(0–25), cycle 1 day 1, cohort 4, 0.8 mg/kg, n=7, geometric mean (%CV)",1600 ng·h/mL
same,AUC(0-t),"[1]; human, plasma, intravenous, 0.8 mg/kg, AUC(0–25), cycle 1 day 15, MTD 0.8 mg/kg combined, n=35, geometric mean (%CV)",1570 ng·h/mL
same,AUC(0-t),"[1]; human, plasma, intravenous, 0.8 mg/kg, AUC(0–25), cycle 1 day 15, NHL expansion, 0.8 mg/kg, n=8, geometric mean (%CV)",1760 ng·h/mL
same,AUC(0-t),"[1]; human, plasma, intravenous, 0.8 mg/kg, AUC(0–25), cycle 1 day 15, cohort 4, 0.8 mg/kg, n=6, geometric mean (%CV)",1480 ng·h/mL
same,AUC(0-t),"[1]; human, plasma, intravenous, 0.8 mg/kg, AUC(0–tlast), cycle 1 day 1, MTD 0.8 mg/kg combined, n=41, geometric mean (%CV)",2880 ng·h/mL
same,AUC(0-t),"[1]; human, plasma, intravenous, 0.8 mg/kg, AUC(0–tlast), cycle 1 day 1, NHL expansion, 0.8 mg/kg, n=9, geometric mean (%CV)",2710 ng·h/mL
same,AUC(0-t),"[1]; human, plasma, intravenous, 0.8 mg/kg, AUC(0–tlast), cycle 1 day 1, cohort 4, 0.8 mg/kg, n=7, geometric mean (%CV)",2940 ng·h/mL
same,Cmax,"[1]; human, plasma, intravenous, 0.8 mg/kg, cycle 1 day 1, MTD 0.8 mg/kg combined, n=41, geometric mean (%CV)",454 ng/mL
same,Cmax,"[1]; human, plasma, intravenous, 0.8 mg/kg, cycle 1 day 1, cohort 4, 0.8 mg/kg, n=7, geometric mean (%CV)",293 ng/mL
same,Cmax,"[1]; human, plasma, intravenous, 0.8 mg/kg, cycle 1 day 15, MTD 0.8 mg/kg combined, n=36, geometric mean (%CV)",463 ng/mL
same,Cmax,"[1]; human, plasma, intravenous, 0.8 mg/kg, cycle 1 day 15, NHL expansion, 0.8 mg/kg, n=8, geometric mean (%CV)",507 ng/mL
same,Cmax,"[1]; human, plasma, intravenous, 0.8 mg/kg, cycle 1 day 15, cohort 4, 0.8 mg/kg, n=6, geometric mean (%CV)",370 ng/mL
same,half-life,"[1]; human, plasma, intravenous, 0.8 mg/kg, t1/2, cycle 1 day 1, MTD 0.8 mg/kg combined, n=28, value (%)",38.2 h
same,half-life,"[1]; human, plasma, intravenous, 0.8 mg/kg, t1/2, cycle 1 day 1, NHL expansion, 0.8 mg/kg, n=8, value (%)",38.9 h
same,half-life,"[1]; human, plasma, intravenous, 0.8 mg/kg, t1/2, cycle 1 day 1, cohort 4, 0.8 mg/kg, n=4, value (%)",42.3 h
same,half-life,"[1]; human, plasma, intravenous, 0.8 mg/kg, t1/2, cycle 1 day 1, solid tumors expansion, 0.8 mg/kg, n=16, value (%)",36.9 h
same,half-life,"[1]; human, plasma, intravenous, 0.8 mg/kg, terminal half-life, MTD 0.8 mg/kg, coefficient of variation 43%",38.2 h
same,Tmax,"[1]; human, plasma, intravenous, 0.8 mg/kg, tmax, cycle 1 day 1, cohort 4, 0.8 mg/kg, n=7, value (range)",1.1 h
same,Tmax,"[1]; human, plasma, intravenous, 0.8 mg/kg, tmax, cycle 1 day 15, NHL expansion, 0.8 mg/kg, n=8, value (range)",0.8 h
same,AUC(0-t),"[1]; human, plasma, intravenous, 1.2 mg/kg, AUC(0–25), cycle 1 day 1, cohort 5, 1.2 mg/kg, n=2, range",2510 to 3820 ng·h/mL
same,AUC(0-t),"[1]; human, plasma, intravenous, 1.2 mg/kg, AUC(0–tlast), cycle 1 day 1, cohort 5, 1.2 mg/kg, n=2, range",4090 to 5230 ng·h/mL
same,Cmax,"[1]; human, plasma, intravenous, 1.2 mg/kg, cycle 1 day 1, cohort 5, 1.2 mg/kg, n=2, range",616 to 739 ng/mL
same,half-life,"[1]; human, plasma, intravenous, 1.2 mg/kg, t1/2, cycle 1 day 1, cohort 5, 1.2 mg/kg, n=1",33 h
same,Tmax,"[1]; human, plasma, intravenous, 1.2 mg/kg, tmax, cycle 1 day 1, cohort 5, 1.2 mg/kg, n=2, range",0.6 to 1.3 h
same,non-diabetic patients receiving at least 1 dose of short-acting insulin,plasma glucose,65%
same,response rate,non-Hodgkin's lymphoma,100%
same,time of peak of post-infusion increase in blood pressure,[2]; in vivo,1 to 2 h
same,time to resolution of post-infusion increase in blood pressure,[2]; post-infusion,≤ 24 h
